From PubChem
The sample as a whole holds a higher share of hits than the screen did.
697 NFkB inh = lowers PMA/ionomycin-induced NF-kB signal in 697 B cells; inhibition, % at 4 µM; AID 435022; hit rate 0.33% among 330,000; 697 B-cell NF-kB luciferase reporter, 16 h; in the data active means inhibition above about 35%
Jurkat NFkB inh = lowers PMA/ionomycin-induced NF-kB signal in Jurkat cells; PMA/ionomycin-induced NF-kB luciferase reporter, luminescence; inhibition, % at 4 µM; hit rate 0.53% among 330,000; AID 435003; in the data active means inhibition above about 50%
UPR CHOP act = activators of apoptotic arm of unfolded protein response (CHOP) | AID 449763 | hit rate 0.34% among 330,000 | activation, % at 10 µM | CHO-CHOP luciferase reporter, UPR activation, luminescence; percent of tunicamycin response over DMSO baseline;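 active means at 10 µM dose, activation of 40% or more, normalized to positive control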;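 further: 100% = tunicamycin at 10 µg/mL and 0% = DMSO alone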
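Evaluation: % reporter activation, DMSO baseline versus tunicamycin full activation; System: CHO-CHOP luciferase reporter cell line; Input: 500 cells/well; Incubation: 6 h compound treatment, 37 °C; Measured by: Steady-Glo luciferase luminescence; Dosing: one dose, 10 µM in 0.5% DMSO; Buffer or medium: F12 medium, 10% FBS; Benchmarks: positive tunicamycin 10 µg/mL, negative DMSO alone.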
CHOP inh = blocks CHOP induction under ER stress. CHO-K1 CHOP-promoter luciferase, tunicamycin-induced, 15-18 h. inhibition, % at 10 µM. hit rate 3.8% among 220,000;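 active means compounds that reduced the stress-induced luciferase reporter signal by more than about 70% of percent inhibition, limit read from the data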;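 further: 0% = tunicamycin plus vehicle and 100% = wells without tunicamycin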
UPR XBP1 act = activators of adaptive arm of unfolded protein response (XBP1); CHO-XBP1 luciferase reporter, IRE1-XBP1 UPR activation, luminescence; percent of tunicamycin response, DMSO as zero; activation, % at 20 µM; hit rate 0.33% among 330,000; AID 463104;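 active means versus positive control, 20 µM dose yields 30% or more activation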;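 further: 100% = tunicamycin at 10 µg/mL and 0% = DMSO only wells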
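Material: CHO-XBP1 cells stably carrying IRE1-XBP1-driven luciferase reporter | Medium: F12 with 10% serum | Compound dosing: 20 µM single concentration, DMSO 1% | Incubation: Overnight seeding at 37 °C, 6 h compound treatment at 37 °C | Detection: Steady-Glo luminescence read | Read-out basis: % activation of reporter signal versus tunicamycin and DMSO controls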
Starred values were filed as active, the others as inactive; / = not tested or not shown.

SMILES	697 NFkB inh	Jurkat NFkB inh	UPR CHOP act	CHOP inh	UPR XBP1 act
Cc1c(C(=O)NC2CCCC2)oc2ccccc12	-3.2	-4.6	3.4	/	0.1
CN(C)c1ccc(S(=O)(=O)N2CCCCC2)cc1NC(=O)C1=NN(c2ccccc2)C(=O)CC1	-23.5	-17.4	-2.1	/	-1.2
CCCc1cc(=O)[nH]c(Nc2cc(OC)ccc2OC)n1	-7.8	-5.1	-1.2	74.5*	-0.9
CCCCc1nc(NCC2CCCO2)c(C#N)c2c1COC(C)(C)C2 (stereo not given)	-1.3	-1.4	-2.5	86.3*	-4.5
CCOC(=O)c1ccc(NC(=O)c2cccc(S(=O)(=O)N3c4ccccc4CC3C)c2)s1 (stereo not given)	-70.4	2.2	13.1	71.5*	9.8
CCc1ccc(CN(C)CC(=O)Nc2ccc3c(c2)CCC3)cc1	7.9	-9.0	-1.6	91.6*	0.5
COC(=O)c1c(C)[nH]c(C(=O)/C=C/c2ccccc2)c1C	-200.8	-93.8	4.0	75.8*	-2.2
CCOC(=O)c1sc2nccc(N(C)C)c2c1N=CNOCc1ccccc1	2.4	-51.1	-0.2	75.1*	2.8
CCC(Oc1cc(Cl)ccc1Cl)C(=O)NN1C(=O)C2C3CCC(C3=C(C)C)C2C1=O (stereo not given)	-5.9	-8.9	-1.3	86.7*	-1.1
CCOc1ccc(CCNC(=O)c2cc(=O)[nH]c3ccc(S(=O)(=O)N(CC)CC)cc23)cc1OCC	4.2	14.7	2.6	/	-3.4
COc1ccc(C(=O)CNc2ccccc2Br)cc1	-24.0	-27.3	2.9	/	-1.3
COc1cccc(N(C(=O)c2cccs2)c2nc3ccccc3s2)c1	-26.5	-92.4	0.7	18.6	-3.0
CCOC(=O)CSc1nnc(COc2cccc(C)c2)o1	13.5	5.6	0.4	-3.4	-1.7
O=C(NC1CCS(=O)(=O)C1)C12CC3CC(CC(C3)C1)C2 (stereo not given)	-44.7	-30.8	-0.5	13.8	4.5
COC(=O)c1c(NC(=O)COc2ccc(Cl)cc2)sc2c1CC(C)(C)NC2(C)C	-1.0	27.8	11.5	/	43.0*
Cc1ccc(S(=O)(=O)NCCn2c(C)cc3ccccc32)cc1	/	/	/	65.2	/
CC(C)Cc1cc(C(=O)Nc2sc3c(c2C#N)CCCC3)no1	-12.8	-10.9	2.7	77.4*	0.2
COc1cc(S(=O)(=O)Nc2ccccc2)ccc1N=Cc1c(C)[nH]n(-c2ccc(C)cc2)c1=O	-31.1	6.1	2.0	48.7	0.8
CC(OC(=O)CCc1nc2ccccc2c(=O)[nH]1)C(=O)c1ccc(C(C)(C)C)cc1 (stereo not given)	-15.7	-14.2	1.5	91.6*	2.7
COc1ccccc1N/C(N)=N/c1nc(CSc2nc3ccccc3s2)cc(=O)[nH]1	-37.1	5.7	6.5	93.6*	2.0
CCCCc1nn(-c2cc(Cl)ccc2OC)c2c1C(=O)CC(C)(C)C2	31.4	0.9	3.6	81.4*	-1.6
Cc1nc2c(cnn2-c2ccccc2Cl)c(=O)n1-c1ccc(N2CCC(C)CC2)cc1	-20.4	1.9	2.4	76.8*	-0.9
COc1ccc(NC(=O)c2cc([N+](=O)[O-])ccc2O)cc1	-32.8	15.7	-9.1	75.0*	-11.9
CCN(C(C)=O)c1ccc(Oc2nc(OC)cc(OC)n2)cc1	2.8	4.3	1.6	30.2	2.8
Cc1ccc(SCC2(O)CCN(C(=O)c3ccc(Cl)cc3)CC2)cc1	6.9	-12.3	-1.3	82.2*	-2.9
SMILES	697 NFkB inh	Jurkat NFkB inh	UPR CHOP act	CHOP inh	UPR XBP1 act
CCCCCCCCOC(=O)c1ccc(N)cc1	18.8	-10.4	1.9	76.1*	-1.8
COc1ccc(NC(=O)C2CCC(=O)N2C(=O)OCc2ccccc2)cc1 (stereo not given)	-3.3	1.3	0.9	/	-4.1
COc1ccc2cc(C(=O)Nc3ccccc3)sc(=O)c2c1OC	1.4	21.5	3.3	-29.5	2.3
Cc1cc(C(=O)COC(=O)C2COc3ccccc3O2)c(C)n1CC1CCCO1 (stereo not given)	12.9	2.2	-1.0	77.4*	1.4
Cn1c(=O)c2ncn(CC(=O)Nc3cccc(-c4nc5ccccc5s4)c3)c2n(C)c1=O	-132.6	-24.0	5.6	81.6*	17.3
CC(C)c1ccc(/C=N/NC(=O)c2nnn(-c3nonc3N)c2CSC2=NCCS2)cc1	-17.8	0.9	4.1	74.1*	1.3
Cn1c(/C=N/O)nc2ccccc21	10.9	-7.9	2.5	3.6	1.1
COc1ccccc1C(CCN(Cc1ccccc1)C(C)=O)c1ccco1 (stereo not given)	4.5	5.5	-1.0	20.8	-2.4
Cc1cccc(-n2ncc3c(=O)[nH]c(SCC(=O)N4CC(=O)Nc5ccccc54)nc32)c1	6.4	9.4	-2.4	/	-1.5
CCCCCCCCC(=O)N/N=C/c1cccc(Br)c1	-3.3	5.3	-1.7	86.5*	0.4
Cc1ccc(OCc2cc(C(=O)N3CC4C[C@@H]5CC3C[C@H](C4)C5)no2)cc1C	-89.6	-101.8	6.2	/	-3.6
CN(C)S(=O)(=O)c1ccc(N2CCCC2)c(C(=O)Nc2nc3c(ccc4ccccc43)s2)c1	-6.9	-28.1	1.2	34.3	1.2
CN1CCN(/C=N/c2c(C#N)cnn2C)CC1	-5.3	-1.4	-2.0	-31.3	-1.0
Cc1ccc2cc(C)c3nnc(SCC(=O)Nc4nc5c(s4)CCCC5)n3c2c1	/	/	/	83.4*	/
CCOC(=O)c1sc(Nc2ccc(C)cc2C)nc1C	-20.5	-23.1	1.7	92.9*	1.7
Cn1cnnc1SCC(=O)NNC(=O)c1ccc([N+](=O)[O-])cc1	-2.9	2.8	-1.7	/	-3.7
O=C(NCCCN1CCCC1)Nc1ccccc1[N+](=O)[O-]	9.3	0.6	1.4	/	0.6
CCOC(=O)N1CCN(c2nc(C(F)(F)F)nc3c(C)cc(C)cc23)CC1	3.1	7.4	-0.1	60.8	-2.1
COc1cc2c3c(c1)-c1c(sn(-c4cc(OC)ccc4OC)c1=S)C(C)(C)N3C(=O)C2=O	29.5	1.8	1.6	2.1	0.8
CCCCCCc1cc2cc(S(=O)(=O)c3ccc(F)cc3)c(=O)oc2cc1O	8.3	-6.4	-1.8	94.4*	-4.2
Fc1ccc(-c2nnc(-c3ccc(Cl)cc3Cl)o2)cc1	-169.2	-136.6	-7.6	80.2*	-7.7
CC(CCc1ccccc1)NC(=O)CNC(=O)N1CC(=O)Nc2ccccc21 (stereo not given)	-4.2	-6.6	0.4	/	-2.2
Cc1nc(N2CCOCC2)nc(OC(C)C)c1[N+](=O)[O-]	-2.2	1.9	-0.7	83.8*	1.4
Cn1c(SCC(=O)Nc2cccc(F)c2)nnc1-c1cc2ccccc2o1	15.5	-20.2	-0.1	73.8*	-0.2
COc1ccccc1N1CCN(C2CCCN(C(=O)CCC(C)=O)C2)CC1 (stereo not given)	9.4	-14.5	-0.8	/	0.9
